The test system of the series is MS2 coat protein. Nature of the series: apparent Kd, MS2 coat protein; higher = weaker binding; RNA-MaP array; tryptophan 2.4 mM where present. Put shortly:
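The apparent Kd is reported as the median of filtered per-cluster binding-curve fits. To get these curves, designs transcribed by stalled E. coli RNA polymerase on Illumina sequencing-chip clusters were titrated with SNAP-549-labelled MS2 coat protein from 0.7 or 1.5 nM, doubling to 3 µM. Titrations were run without and then with constant ligand in 100 mM Tris-HCl pH 7.5, 80 mM KCl, 4 mM MgCl2, BSA, DTT, yeast tRNA and Tween-20, and green signal was normalised to red-channel RNA signal and control-cluster median Fmax.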

[1] abbreviates: designed as: ON switch for tryptophan, no ligand.
[2] abbreviates: ligand present: tryptophan, designed as: ON switch for tryptophan.
[3] abbreviates: designed as: OFF switch for tryptophan, no ligand.
The mark [4] stands for this setting: ligand present: tryptophan, designed as: OFF switch for tryptophan.

The values that follow come from the EternaBench riboswitch data.

Take “CAAAAUAUAACGGCCGCCACUUACUCAUGAGGUAACAACAUGAGGAUCACCCAUGUUUGAGGAUCAAGGACCGGGUUAUAUUUUG”: the “apparent Kd” value runs as follows: under setting [1], 0.0307 µM; under setting [2], 0.017 µM.

“AAAUAAUAUUAAUUAAUUAUAUUAUUCUGACGAGGACCGGUACGGCCGCCACUCGGCCCAUGGUACAUGAGGAUCACCCAUGUCU”: the “apparent Kd” value runs as follows: under setting [1], 0.0176 µM; under setting [2], 0.0136 µM.

For “AUUGUGAAGUCGGCCGCCACUGCAUAGUUUAACCUCUUUUAACAUGAGGAUCACCCAUGUAAUGACAGGACCGGGACAAUAGUAA”, the “apparent Kd” value reads like this: under setting [1], 0.0515 µM; under setting [2], 0.0599 µM.

Regarding “UCUGCCGCGGCUCCGAUCCUCCUGUAGUUCCGAGGACCGGUACGGCCGCCACUCGUAGCACAUGAGGAUCACCCAUGUCUUGCGG”, the “apparent Kd” value came to 0.00945 µM under setting [3] and 0.0112 µM under setting [4].

In the case of “AUUAAGGAUAUGUAGACGGCGGAGAAGAGACGAGGACCGGUACGGCCGCCACUCGUGUUAGUUAACAUGAGGAUCACCCAUGUAA”, the “apparent Kd” value is 0.0497 µM under setting [1] and 0.022 µM under setting [2].

Consider “GGCCAUGGAAACAUGGCGGCGGCGUAUGCGCGAGGACCGGUACGGCCGCCACUCGGGCGACAUGAGGAUCACCCAUGUUCCUCAU”, for which the “apparent Kd” value under setting [3] is 0.182 µM and the “apparent Kd” value under setting [4] worked out at 0.478 µM.

Consider “CUCAUCCACGCGGCCGCCACUAUAUUGUGGUGCGUAUGUGUCGUAAUACAUGAGGAUCACCCAUGUAGGACCGGGCGUGGAUGAG”, for which the “apparent Kd” value is 0.0108 µM under setting [3] and 0.0204 µM under setting [4].

As to “GGCACAUAGUCGGCCGCCACUAGUGGGAAAUGGGAGAACAUGAGGAUCACCCAUGUAUUAUAGCCUAGGACCGGGACUAUGUGCC”, the “apparent Kd” value is, setting by setting: under setting [3], 0.0748 µM; under setting [4], 0.105 µM.

For the sequence “AGCAACAAGUCGGCCGCCACUCAUUUAACAUGAGGAUCACCCAUGUGAAUAACAUGGUUGUAAUAGAGGACCGGGACAGUUGCAU”, the “apparent Kd” value is, setting by setting: under setting [1], 0.119 µM; under setting [2], 0.574 µM.

Consider “AUGUACAUGACGGCCGCCACUACACUGAAAGUGGUCCAGAACAUGAGGAUCACCCAUGUAUCAAGUAGGACCGGGUCAUGUACAU”, for which the “apparent Kd” value came out at 0.361 µM under setting [3] and 0.38 µM under setting [4].

As to “AUACAUGAGGAUCACCCAUGUGAUGGCCGGCGAGGACCGGUACGGCCGCCACUCGUGAUCCGUCCUGAGAGCAAAGCCCUCAGCA”, the “apparent Kd” value by setting is: under setting [1], 0.124 µM; under setting [2], 0.171 µM.

As for “GGUUACUCUACGGCCGCCACUGAUUAUUUAUAAUCCUGUACAUAAACAUGAGGAUCACCCAUGUACAGGACCGGGUAGUGUAACC”, the “apparent Kd” value under setting [1] was 0.0338 µM and the “apparent Kd” value under setting [2] is 0.0294 µM.

Turning to “UUAUGCAGGUCGGCCGCCACUACACACAUGAGGAUCACCCAUGUAGUUACUGGGUGAAGUGGCAGUAGGACCGGGACCUGCAUAC”, the “apparent Kd” value reads like this: under setting [1], 0.553 µM; under setting [2], 0.316 µM.

With “AGAGCAUUGACGGCCGCCACUCAUGUCACAUGAGGAUCACCCAUGUGAUGGGUGAUAGCCCGGUCGAGGACCGGGUCAAUGCUCA”, the “apparent Kd” value under setting [1] came to 0.0172 µM and the “apparent Kd” value under setting [2] was found to be 0.018 µM.

Take “CUGUACAUCUCGGCCGCCACUGCUGACAUGGGAGUCACCCAUGUCCACAUGAGGAUCACCCAUGUCAGGACCGGGAGGUGUGCAG”: the “apparent Kd” value amounted to 0.0498 µM under setting [1] and 0.255 µM under setting [2].

In the case of “CUAUAAGUACCGGUCCUCAGAUCCUCAUGACGAGGACCGGUACGGCCGCCACUCGAAACAUGAGGAUCACCCAUGUAAUAAUAAU”, the “apparent Kd” value reads like this: under setting [3], 0.0183 µM; under setting [4], 0.0186 µM.

On to “AGCCGGAUUACGGCCGCCACUGUAGACGUGACGAAAGUCGCGUCAACAUGAGGAUCACCCAUGUACAGGACCGGGUGGUCGGGCG”, for which the “apparent Kd” value under setting [1] is 0.161 µM and the “apparent Kd” value under setting [2] is 0.0275 µM.

Regarding “GGAUAGGACACGGCCGCCACUGCGCUAGGAUACUAGAACAUUUCCUCACAUGAGGAUCACCCAUGUAGGACCGGGUGUCCUAUCG”, the “apparent Kd” value reads like this: under setting [3], 0.0496 µM; under setting [4], 0.152 µM.

For the sequence “UUCUACGACGAUCUGGGAAAACCAGAUCGACGAGGACCGGUACGGCCGCCACUCGUGUUUCUUUAACAUGAGGAUCACCCAUGUA”, the “apparent Kd” value was determined as 0.0205 µM under setting [1] and 0.0145 µM under setting [2].

For the sequence “GGCGCUGCGUCGGCCGCCACUAGUGGGUAAUGGGUGUACAUGAGGAUCACCCAUGUAUUUUGGCCUAGGACCGGGACGUGGCGCC”, the “apparent Kd” value reads like this: under setting [3], 0.453 µM; under setting [4], 0.503 µM.

Take “UCGUUUUAGUCGGCCGCCACUGUGAGCAUGGUUAACAUGAGGAUCACCCAUGUCCCGUACUAUAACAGGACCGGGACGUAGUUGC”: the “apparent Kd” value is, setting by setting: under setting [1], 0.093 µM; under setting [2], 0.0228 µM.

As to “AAUGUAUGGCACAUGAGGAUCACCCAUGUGCGAGGACCGGUACGGCCGCCACUCGGUCCUGGGAACUUAUUACUAUACAUUAAUG”, the “apparent Kd” value under setting [3] was found to be 0.0119 µM and the “apparent Kd” value under setting [4] amounted to 0.0233 µM.

Consider “AAUGUAUUCCACAUGAGGAUCACCCAUGUGCGAGGACCGGUACGGCCGCCACUCGGUGUUGGGAUCUGUUCUGAAUACAUUAAUG”, for which the “apparent Kd” value under setting [3] amounted to 0.029 µM and the “apparent Kd” value under setting [4] was 0.114 µM.

Take “CUACAUUUGUAGAAACCGGUCAACAAUAAUCGAGGACCGGUACGGCCGCCACUCGAUGUGAAAUCACAUGAGGAUCACCCAUGUA”: the “apparent Kd” value by setting is: under setting [1], 0.018 µM; under setting [2], 0.0181 µM.

Consider “CAUCCUAGUACAUGAGGAUCACCCAUGUAUCGAGGACCGGUACGGCCGCCACUCGAAUGGCGGAUCGUUAAUCCUCUAGGAUGGA”, for which the “apparent Kd” value under setting [3] was found to be 0.01 µM and the “apparent Kd” value under setting [4] is 0.0135 µM.

Consider “GCAUCCUAGUCGGCCGCCACUACAACAUGAGGAUCACCCAUGUGUGGGAGAUCCGUCCUACGAAGUAGGACCGGGACUAGGAUGC”, for which the “apparent Kd” value is, setting by setting: under setting [1], 0.272 µM; under setting [2], 0.444 µM.

For the sequence “AAGACCAGGAGGUGAUCCUAACUGGUCCAACGAGGACCGGUACGGCCGCCACUCGAAUAAACAUGAGGAUCACCCAUGUAAUAAU”, the “apparent Kd” value came out at 0.0981 µM under setting [1] and 0.225 µM under setting [2].

Take “UGUAUUGGAAACAGUACUAGUGAUCCGGUCCGAGGACCGGUACGGCCGCCACUCGAAAUUAAUAAACAUGAGGAUCACCCAUGUA”: the “apparent Kd” value by setting is: under setting [3], 0.0148 µM; under setting [4], 0.0342 µM.

Turning to “ACAUGAGGAUCACCCAUGUGCAUGAUGAUCCGAGGACCGGUACGGCCGCCACUCGUCAUGAUGAUCUUUCAUGUUUGUCGCGCGC”, the “apparent Kd” value runs as follows: under setting [1], 0.329 µM; under setting [2], 0.429 µM.
